We go through 39 compounds from ChEMBL document CHEMBL5352453, “Hit-to-lead optimization of a 2-aminobenzimidazole series as new candidates for chagas disease” (Eur J Med Chem, 2023).

The structures appear in SMILES notation.

Data set [1] is described as follows: Metabolic stability in CD1 mouse liver microsomes assessed as intrinsic clearance measured upto 60 mins by LC-MS/MS analysis. It is filed as ADME. The settings on record: read-out: CLH. The method, boiled down: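 CD1 mouse liver microsomes at 0.25 mg/mL, compound at 0.5 µM, pH 7.4, 37 °C, started with NADPH. Sampled at 0, 5, 10, 20, 30 and 60 min and quenched with acetonitrile:methanol containing tolbutamide. Measured by LC-MS/MS; CLint (k × 1000/0.25, µL/min/mg) derived by non-linear regression of % remaining over time.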
In general terms: Liver microsomes are vesicles of endoplasmic reticulum, rich in cytochrome P450 enzymes.

A short description of data set [2]: Selectivity index, ratio of CC50 for cytotoxicity against human MRC5 cells to EC50 for Trypanosoma cruzi Tulahuen CL2 amastigotes expressing beta galactosidase infected in human MRC5 cells. It counts as toxicity, cell-based. The settings on record: read-out: Selectivity Index. The essentials:
(§1)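 T. cruzi Tulahuen CL2 β-galactosidase strain grown in MRC-5 cells (MEM, 5% heat-inactivated FCS, 37 °C, 5% CO2). MRC-5 cells (4 x 10^3/well) plus parasites (4 x 10^4/well) exposed 7 days to 4-fold dilutions from 64 µM down; final DMSO <1%. CPRG with Nonidet added, absorbance at 540 nm after 4 h. IC50 calculated against untreated-infected (100%) and non-infected (0%) controls. SI = MRC-5 CC50/IC50.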

The subject of data set [3] is Trypanosoma cruzi. Nature of the data set: Antitrypanosomal activity against Trypanosoma cruzi Tulahuen CL2 amastigotes expressing beta galactosidase infected in human MRC5 cells assessed as reduction in parasite burden using chlorophenol red beta-D-galactopyranoside as substrate and measured after 7 days by spectrophotometric analysis. The settings on record: Tulahuen CL2, MRC5, 168 h. It is filed as functional, organism-based. The method, boiled down: as §1

The IC50 is the point on the concentration scale where inhibition reaches its midpoint. `CCCn1c(NC(=O)Cc2ccc(F)cc2)nc2ccc(C(=O)NC)cc21`: in data set [1], the microsomal CLint stood at 66 µL/min/mg. In data set [2], the selectivity ratio amounted to 1. The IC50 in data set [3] turned out to be 34 µM.

Consider `O=C(Nc1nc2cc(F)cnc2n1CC(F)(F)F)c1ccc(C(F)(F)F)nc1`, for which the microsomal CLint in data set [1] was determined as 113 µL/min/mg. Moreover, in data set [2], the selectivity ratio is 6. The IC50 in data set [3] is 0.15 µM.

In the case of `CCCn1c(NC(=O)Cc2ccc(F)cc2)nc2cccnc21`, in data set [1], the microsomal CLint was 1500 µL/min/mg. In addition, the selectivity ratio in data set [2] is greater than 49. For the same compound, the half-maximal inhibitory concentration (IC50) in data set [3] was found to be 1.3 µM.

Regarding `Cn1nccc1C(=O)Nc1nc2ccc(C#N)cc2n1CCF`, in data set [1], the microsomal CLint was 154 µL/min/mg. In data set [2], the selectivity ratio amounted to 2. The IC50 in data set [3] was determined as 8.4 µM.

As for `Cc1nn[nH]c1C(=O)Nc1nc2ccc(C#N)cc2n1CC(F)(F)F`, the microsomal CLint in data set [1] turned out to be 141 µL/min/mg. For the same compound, the selectivity ratio in data set [2] amounted to 1. The IC50 in data set [3] is 64 µM.

With `Cn1nccc1C(=O)Nc1nc2ccc(C#N)cc2n1CC(F)F`, the microsomal CLint in data set [1] turned out to be 383 µL/min/mg. In addition, the selectivity ratio in data set [2] worked out at 5. The IC50 in data set [3] came to 2.4 µM.

On to `Cc1nnn(CC(=O)Nc2nc3ccc(C#N)cc3n2CC(F)(F)F)n1`, for which the microsomal CLint in data set [1] amounted to 25 µL/min/mg. For the same compound, the selectivity ratio in data set [2] is greater than 6. For the same compound, the IC50 in data set [3] turned out to be 11 µM.

For `CCCn1c(NC(=O)Cc2ccc(F)cc2)nc2ccc(C(=O)NCOC)cc21`, in data set [1], the microsomal CLint was determined as 128 µL/min/mg. In addition, the selectivity ratio in data set [2] is 7. Also, the IC50 in data set [3] was determined as 8.3 µM.

Consider `CCCn1c(NC(=O)Cc2ccc(Cl)cc2)nc2cc(C(F)(F)F)ccc21`, for which the microsomal CLint in data set [1] is 283 µL/min/mg. Further, in data set [2], the selectivity ratio is 15. For the same compound, the IC50 in data set [3] came to 0.74 µM.

Consider `Cn1nccc1C(=O)Nc1nc2cncnc2n1CC(F)(F)F`, for which the microsomal CLint in data set [1] was 24 µL/min/mg. In data set [2], the selectivity ratio was determined as 3. The IC50 in data set [3] was 8.2 µM.

Regarding `O=C(Nc1nc2ccc(F)cc2n1CC(F)(F)F)c1cccnc1`, in data set [1], the microsomal CLint came out at 98 µL/min/mg. Also, in data set [2], the selectivity ratio was 13. For the same compound, the IC50 in data set [3] amounted to 4.2 µM.

With `Cn1nc(C(=O)Nc2nc3ccc(C#N)cc3n2CC(F)(F)F)cc1C(F)(F)F`, the microsomal CLint in data set [1] was determined as 77 µL/min/mg. For the same compound, the selectivity ratio in data set [2] came out at 1. Besides, the IC50 in data set [3] was found to be 64 µM.

Take `CC(C)(O)Cn1c(NC(=O)c2ccc(C(F)(F)F)nc2)nc2ccc(C#N)cc21`: the microsomal CLint in data set [1] came out at 23 µL/min/mg. Also, the selectivity ratio in data set [2] is 1. Moreover, the IC50 in data set [3] is 37 µM.

As to `Cn1nccc1C(=O)Nc1nc2cccnc2n1CC(C)(C)C`, the microsomal CLint in data set [1] is 222 µL/min/mg. The selectivity ratio in data set [2] is 20. For the same compound, in data set [3], the IC50 was found to be 2.2 µM.

Take `COc1ccc(C(=O)Nc2nc3ccc(C#N)cc3n2CC(F)(F)F)cn1`: the microsomal CLint in data set [1] turned out to be 170 µL/min/mg. The selectivity ratio in data set [2] was greater than 28. The IC50 in data set [3] is 2.3 µM.

For the compound `O=C(Nc1nc2cc(F)ccc2n1C1CCOCC1)c1cccnc1`, the microsomal CLint in data set [1] came to 26 µL/min/mg. Besides, the selectivity ratio in data set [2] is 5. The IC50 in data set [3] came to 8.5 µM.

On to `O=C(Nc1nc2ccc(F)cc2n1C1CC1)c1cccnc1`, for which, in data set [1], the microsomal CLint is 160 µL/min/mg. Besides, the selectivity ratio in data set [2] was greater than 2. The IC50 in data set [3] was determined as 34 µM.

For the compound `CCCn1c(NC(=O)c2ccccn2)nc2cccnc21`, the microsomal CLint in data set [1] was determined as 265 µL/min/mg. In addition, the selectivity ratio in data set [2] is greater than 8. In addition, in data set [3], the IC50 worked out at 8.4 µM.

On to `Cn1nccc1C(=O)Nc1nc2cc(F)cnc2n1CC(F)(F)F`, for which, in data set [1], the microsomal CLint was found to be 44 µL/min/mg. The selectivity ratio in data set [2] came to 3. The IC50 in data set [3] came out at 0.84 µM.

For `Cn1nccc1C(=O)Nc1nc2cccnc2n1CC(F)(F)F`, the microsomal CLint in data set [1] was 119 µL/min/mg. Besides, the selectivity ratio in data set [2] was 2. Moreover, the concentration for half-maximal inhibition (IC50) in data set [3] came to 3.9 µM.

For `O=C(Nc1nc2ccc(F)cc2n1CC(F)(F)F)c1ccc(C(F)(F)F)nc1`, the microsomal CLint in data set [1] stood at 86 µL/min/mg. Besides, in data set [2], the selectivity ratio is greater than 2. For the same compound, the IC50 in data set [3] turned out to be 42 µM.

For the compound `Cc1nc(C)c(C(=O)Nc2nc3ccc(C#N)cc3n2CC(F)(F)F)s1`, in data set [1], the microsomal CLint amounted to 595 µL/min/mg. Besides, the selectivity ratio in data set [2] was found to be 14. Besides, the IC50 in data set [3] came to 0.54 µM.

Regarding `O=C(Nc1nc2cc(F)ccc2n1C1CCOCC1)c1ccc(C(F)(F)F)nc1`, the microsomal CLint in data set [1] came to 23 µL/min/mg. Moreover, the selectivity ratio in data set [2] was greater than 2. Moreover, in data set [3], the IC50 worked out at 35 µM.

Turning to `CCCn1c(NC(=O)c2cccc(C(F)(F)F)n2)nc2cccnc21`, the microsomal CLint in data set [1] was 285 µL/min/mg. In addition, in data set [2], the selectivity ratio is greater than 27. Further, in data set [3], the IC50 was 2.4 µM.

`N#Cc1ccc2nc(NC(=O)c3cc(C(F)(F)F)n[nH]3)n(CC(F)F)c2c1`: the microsomal CLint in data set [1] amounted to 70 µL/min/mg. Moreover, in data set [2], the selectivity ratio came out at 11. In addition, in data set [3], the half-inhibitory concentration (IC50) was found to be 0.49 µM.

For the compound `CCCn1c(NC(=O)Cc2ccc(Cl)cc2)nc2ccc(F)cc21`, the microsomal CLint in data set [1] came out at 1590 µL/min/mg. For the same compound, the selectivity ratio in data set [2] came out at 102. For the same compound, the IC50 in data set [3] is 0.56 µM.

Consider `CN1CCC(n2c(NC(=O)c3ccnn3C)nc3ccc(C#N)cc32)CC1`, for which the microsomal CLint in data set [1] is 72 µL/min/mg. In addition, the selectivity ratio in data set [2] is greater than 2. Further, in data set [3], the IC50 came out at 34 µM.

In the case of `Cn1nccc1C(=O)Nc1nc2ccc(C#N)cc2n1CC(C)(C)O`, the microsomal CLint in data set [1] is 23 µL/min/mg. In addition, the selectivity ratio in data set [2] is greater than 5. Besides, in data set [3], the IC50 was found to be 13 µM.

As for `CCCn1c(NC(=O)Cc2cc(F)ccc2F)nc2cc(F)c(F)cc21`, in data set [1], the microsomal CLint is 389 µL/min/mg. Further, in data set [2], the selectivity ratio turned out to be 52. Also, in data set [3], the IC50 amounted to 0.58 µM.

For the compound `N#Cc1ccc2nc(NC(=O)Cn3cccn3)n(CC(F)(F)F)c2c1`, the microsomal CLint in data set [1] came to 36 µL/min/mg. For the same compound, in data set [2], the selectivity ratio stood at 9. In data set [3], the IC50 turned out to be 6.6 µM.

Consider `CS(=O)(=O)c1ccc2c(c1)nc(NC(=O)c1ccnc(C(F)(F)F)c1)n2CC(F)(F)F`, for which, in data set [1], the microsomal CLint came to 23 µL/min/mg. The selectivity ratio in data set [2] amounted to 5. Besides, in data set [3], the IC50 worked out at 0.55 µM.

For the compound `CC(=O)N1CCC(n2c(NC(=O)c3ccnn3C)nc3ccc(C#N)cc32)CC1`, the microsomal CLint in data set [1] was determined as 23 µL/min/mg. Moreover, the selectivity ratio in data set [2] turned out to be 1. For the same compound, the IC50 in data set [3] came out at 64 µM.

On to `CCCn1c(NC(=O)c2cccc(C(F)(F)F)n2)nc2ccc(F)cc21`, for which the microsomal CLint in data set [1] amounted to 467 µL/min/mg. Further, the selectivity ratio in data set [2] is greater than 28. Further, the IC50 in data set [3] worked out at 2.3 µM.

For the compound `CCCn1c(NC(=O)c2cccnc2)nc2cc(F)c(F)cc21`, the microsomal CLint in data set [1] was 446 µL/min/mg. Moreover, in data set [2], the selectivity ratio was greater than 30. The IC50 in data set [3] amounted to 2.1 µM.

Turning to `CCCn1c(NC(=O)Cc2ccc(F)cc2)nc2cc(F)c(F)cc21`, the microsomal CLint in data set [1] is 399 µL/min/mg. Also, the selectivity ratio in data set [2] was greater than 121. Also, the IC50 in data set [3] is 0.53 µM.

On to `CC(C)(C)Cn1c(NC(=O)c2cccnc2)nc2ccc(C#N)cc21`, for which, in data set [1], the microsomal CLint came to 87 µL/min/mg. Moreover, the selectivity ratio in data set [2] was greater than 7. In data set [3], the IC50 is 8.7 µM.

Regarding `CCCn1c(NC(=O)Cc2ccc(F)cc2)nc2ccc(C(=O)N3CCOCC3)cc21`, the microsomal CLint in data set [1] was 23 µL/min/mg. Also, the selectivity ratio in data set [2] was greater than 2. Moreover, the IC50 in data set [3] came out at 35 µM.

`CCCn1c(NC(=O)Cc2ccc(F)cc2)nc2c(F)cccc21`: in data set [1], the microsomal CLint came out at 715 µL/min/mg. Also, the selectivity ratio in data set [2] came to 1. The concentration for half-maximal inhibition (IC50) in data set [3] was greater than 64 µM.

For `N#Cc1ccc2nc(NC(=O)c3ncc(F)cc3F)n(CC(F)(F)F)c2c1`, the microsomal CLint in data set [1] was 253 µL/min/mg. In addition, the selectivity ratio in data set [2] was found to be 3. Further, the IC50 in data set [3] turned out to be 17 µM.
